Blank lines part the entries; values can stand above or below the compound they belong to. Active and inactive are the calls of the source. The rule behind the calls is not given here. *1 amine or outer side, *2 acyl side, *3 side chain or, on linkers, in order; H or OH if unused. Where a SMILES comes first, the peptide text is derived from it. Side-chain parts run from the residue outwards. [ ]: non-standard residue; d: D form. The star is where a group is joined. Glyψ(1,4-Tz)Leu = CC(C)C[C@@H](C(=O)[*:2])n1cc(CN[*:1])nn1; γGlu = O=C(O)[C@H](CCC(=O)[*:2])N[*:1]; Palmitoyl = CCCCCCCCCCCCCCCC(=O)*; azaGly = NNC(=O)O
Columns and labels:
KiSS-1 receptor [1] = molecular target: T1, KiSS-1 receptor (Homo sapiens, UniProt Q969F8); experiment: Agonist activity at human wild-type KISS1R expressed in HEK293 cells assessed as induction of intracellular Ca2+ mobilization after 30 mins by Fluo4 NW Ca2+ assay; format: functional, cell-based
T1 sequence (Q969F8 whole entry): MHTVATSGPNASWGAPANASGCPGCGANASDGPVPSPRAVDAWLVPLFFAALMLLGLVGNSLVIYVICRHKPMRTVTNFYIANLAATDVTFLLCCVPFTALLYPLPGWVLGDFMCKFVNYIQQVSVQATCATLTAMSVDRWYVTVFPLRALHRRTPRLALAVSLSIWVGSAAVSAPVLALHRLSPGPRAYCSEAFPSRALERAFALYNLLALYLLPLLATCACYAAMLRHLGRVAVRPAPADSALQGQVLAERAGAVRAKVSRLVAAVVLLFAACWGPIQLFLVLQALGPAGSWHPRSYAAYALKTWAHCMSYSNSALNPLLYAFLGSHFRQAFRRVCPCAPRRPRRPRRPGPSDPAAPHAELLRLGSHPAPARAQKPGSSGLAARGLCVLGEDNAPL
Procedure, shortened: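 HEK293 stably expressing HA-tagged wild-type human KISS1R, plated 40 000 cells/well 48 h prior. Loaded with Fluo4 NW dye 30 min at 37 °C plus 30 min at rt. Basal read 5× at 7 s intervals, compound added (final 1 pM–1 μM), Ca2+ followed 7 min. Mean basal subtracted, AUC plotted against concentration, sigmoid fit gives EC50. Nontransfected HEK293 served as control.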

[2] = Stability in Ile-de-France ewe serum assessed as intact compound level at 50 uM incubated for 6 hrs by HPLC method; format: ADME, cell-free, Ovis aries; details: female, sheep, read-out: Stability
Procedure, shortened: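 Ile-de-France ewe serum, stored at −20 °C and preheated 30 min at 39 °C. Peptide at 50 μM final, with L-phenylalaninol internal calibrator, incubated at 39 °C. Proteins precipitated with MeCN and spun; supernatant run on RP-HPLC (2–52% MeCN/0.1% TFA over 5 min, UV 214 nm, plus MS). Intact peak given as % of t = 0 area; five independent experiments.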

Ovis aries [3] = experiment: Increase in time duration of increase of plasma LH level in anoestrus Ile-de-France ewe at 15 nmol, iv by radioimmunoassay; format: functional
Procedure, shortened: (§1)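 Intact acyclic anoestrous Ile-de-France ewes (3–5 y, 55–70 kg), jugular catheter placed the day before. Single iv bolus of 1–15 nmol/ewe. Basal LH taken every 10 min for 30 min, then every 10 min for 2 h, every 20 min for 4 h, then hourly. Plasma LH by RIA (1051-CY-LH standard, sensitivity 0.1 ng/mL). Peak, duration and AUC derived; mean ± SEM, N = 4–6.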

Ovis aries [4] = experiment: Increase in maximal amplitude of plasma LH level in anoestrus Ile-de-France ewe at 1 to 15 nmol, iv by radioimmunoassay; format: functional, organism-based; procedure, shortened: as §1
Ovis aries [5] = experiment: Increase in time duration of increase of plasma LH level in anoestrus Ile-de-France ewe at 1 to 15 nmol, iv by radioimmunoassay; format: functional, organism-based; procedure, shortened: as §1
Ovis aries [6] = experiment: Increase in total plasma LH level in anoestrus Ile-de-France ewe at 1 to 15 nmol, iv by radioimmunoassay; format: functional, organism-based; procedure, shortened: as §1
Ovis aries [7] = experiment: Increase in peak plasma LH level in anoestrus Ile-de-France ewe at 1 nmol, iv by radioimmunoassay (reference value: 0.3 +/- 0.09 ng/ml); format: functional; procedure, shortened: as §1
Ovis aries [8] = experiment: Increase in peak plasma LH level in anoestrus Ile-de-France ewe at 5 nmol, iv by radioimmunoassay (reference value: 0.2 +/- 0.09 ng/ml); format: functional; procedure, shortened: as §1
Ovis aries [9] = experiment: Increase in peak plasma LH level in anoestrus Ile-de-France ewe at 15 nmol, iv by radioimmunoassay (reference value: 0.3 +/- 0.15 ng/ml); format: functional; procedure, shortened: as §1
Ovis aries [10] = experiment: Increase in peak plasma LH level in anoestrus Ile-de-France ewe at 5 nmol, iv by radioimmunoassay relative to untreated control; format: functional; procedure, shortened: as §1
Ovis aries [11] = experiment: Increase in peak plasma LH level in anoestrus Ile-de-France ewe at 15 nmol, iv by radioimmunoassay relative to untreated control; format: functional; procedure, shortened: as §1
Ovis aries [12] = experiment: Increase in total plasma LH level in anoestrus Ile-de-France ewe at 1 nmol, iv by radioimmunoassay; format: functional; procedure, shortened: as §1
Ovis aries [13] = experiment: Increase in total plasma LH level in anoestrus Ile-de-France ewe at 15 nmol, iv by radioimmunoassay; format: functional; procedure, shortened: as §1
Ovis aries [14] = experiment: Increase in FSH level in anoestrus Ile-de-France ewe at 1 nmol, iv by radioimmunoassay; format: functional, organism-based
Procedure, shortened: (§2)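 Intact acyclic anoestrous Ile-de-France ewes (3–5 y, 55–70 kg), jugular catheter placed the day before. Single iv bolus. Basal sampled every 10 min for 30 min, then every 10 min for 2 h, every 20 min for 4 h, then hourly. Plasma FSH measured by RIA with Tucker reagents (sensitivity 0.1 ng/mL), AUC computed; mean ± SEM, N = 4–6.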

Ovis aries [15] = experiment: Increase in FSH level in anoestrus Ile-de-France ewe at 5 nmol, iv by radioimmunoassay; format: functional, organism-based; procedure, shortened: as §2
Ovis aries [16] = experiment: Increase in FSH level in anoestrus Ile-de-France ewe at 15 nmol, iv by radioimmunoassay; format: functional, organism-based; procedure, shortened: as §2
[17] = molecular target: Neuropeptide FF receptor 1 (Homo sapiens, UniProt Q9GZQ6); experiment: Agonist activity at human NPFF1R expressed in CHO cells assessed as effect on forskolin-induced cAMP accumulation after 15 mins by luminescence based assay; format: functional, cell-based
Neuropeptide FF receptor 1, sequence (Q9GZQ6 whole entry): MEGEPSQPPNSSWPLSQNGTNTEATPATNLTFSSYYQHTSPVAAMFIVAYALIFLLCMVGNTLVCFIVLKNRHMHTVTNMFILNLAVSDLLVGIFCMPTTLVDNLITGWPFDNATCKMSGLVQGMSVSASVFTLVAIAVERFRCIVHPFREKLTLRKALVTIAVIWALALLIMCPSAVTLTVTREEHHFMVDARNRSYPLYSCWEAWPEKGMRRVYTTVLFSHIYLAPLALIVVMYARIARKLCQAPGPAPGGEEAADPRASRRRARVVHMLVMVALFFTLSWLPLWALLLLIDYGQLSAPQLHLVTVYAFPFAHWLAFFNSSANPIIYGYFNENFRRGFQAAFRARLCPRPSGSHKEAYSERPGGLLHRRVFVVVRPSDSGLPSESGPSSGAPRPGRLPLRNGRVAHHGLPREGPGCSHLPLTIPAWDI
Procedure, shortened: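 CHO cells stably expressing hNPFF1R (Gαi-coupled), transfected with GloSensor; seeded 30 000 cells/well 24 h before, PBS-washed twice, loaded with GloSensor cAMP reagent 2 h. Compound added, luminescence read 15 min, then 300 nM forskolin + 0.25 mM IBMX added and read a further 120 min. Signal AUC plotted against concentration, sigmoid fit for EC50.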

Homo sapiens = species: Homo sapiens; experiment: Selectivity index, ratio of EC50 for human NPFF1R to EC50 for human wild-type KISS1R
KiSS-1 receptor [18] = molecular target: T1, KiSS-1 receptor; experiment: Potency index, ratio of EC50 for KP10 to EC50 for compound for agonist activity at human wild-type KISS1R expressed in HEK293 cells assessed as induction of intracellular Ca2+ mobilization after 30 mins by Fluo4 NW Ca2+ assay; format: functional, cell-based
Procedure, shortened: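 Ratio of KP10 EC50 to analog EC50, both measured by Fluo4 NW Ca2+ mobilization in HEK293 cells stably expressing HA-tagged human KISS1R. AUC from 7 min of monitoring, concentrations 1 pM–1 μM, sigmoid fit.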

Ovis aries [19] = experiment: Increase in total plasma LH level in anoestrus Ile-de-France ewe at 5 nmol, iv by radioimmunoassay; format: functional, organism-based; procedure, shortened: as §1
Ovis aries [20] = experiment: Increase in maximal amplitude of plasma LH level in anoestrus Ile-de-France ewe at 5 nmol, iv by radioimmunoassay (reference value: 0.4 +/- 0.2 ng/ml); format: functional; procedure, shortened: as §1
Ovis aries [21] = experiment: Increase in duration of increase of plasma LH level in anoestrus Ile-de-France ewe at 5 nmol, iv by radioimmunoassay; format: functional; procedure, shortened: as §1
[22] = Drug metabolism in Ile-de-France ewe serum assessed as cleavage at C and N-termini of azaGly bond at 50 uM incubated for 6 hrs by LC-MS method; format: ADME, cell-free, Ovis aries; details: sheep

SMILES: CC(=O)N[C@@H](Cc1ccc(O)cc1)C(=O)N[C@@H](CC(N)=O)C(=O)N[C@@H](Cc1c[nH]c2ccccc12)C(=O)N[C@@H](CC(N)=O)C(=O)N[C@@H](CO)C(=O)N[C@@H](Cc1ccccc1)c1cn(Cc2cn([C@@H](CC(C)C)C(=O)N[C@@H](CCCNC(=N)N)C(=O)N[C@@H](Cc3ccc(O)cc3)C(N)=O)nn2)nn1
EC50 (KiSS-1 receptor [1]): 120 nM
remaining at 6 h, 50 µM [2]: 50.7%

SMILES: CCCCCCCCCCCCCCCC(=O)NCCCC[C@H](NC(=O)[C@H](Cc1ccc(O)cc1)NC(C)=O)C(=O)N[C@@H](Cc1c[nH]c2ccccc12)C(=O)N[C@@H](CC(N)=O)C(=O)N[C@@H](CO)C(=O)N[C@@H](Cc1ccccc1)C(=O)NCC(=O)N[C@@H](CC(C)C)C(=O)N[C@@H](CCCNC(=N)N)C(=O)N[C@@H](Cc1ccc(O)cc1)C(N)=O (Ac-YK(Palmitoyl)WNSFGLRY-NH2)
EC50 (KiSS-1 receptor [1]): 182 nM

SMILES: CCCCCCCCCCCCCCCC(=O)N[C@@H](CCC(=O)NCCCC[C@H](NC(=O)[C@H](Cc1ccc(O)cc1)NC(C)=O)C(=O)N[C@@H](Cc1c[nH]c2ccccc12)C(=O)N[C@@H](CC(N)=O)C(=O)N[C@@H](CO)C(=O)N[C@@H](Cc1ccccc1)C(=O)NCC(=O)N[C@@H](CC(C)C)C(=O)N[C@@H](CCCNC(=N)N)C(=O)N[C@@H](Cc1ccc(O)cc1)C(N)=O)C(=O)O (Ac-YK([γGlu-Palmitoyl])WNSFGLRY-NH2)
EC50 (KiSS-1 receptor [1]): 2.9 nM

SMILES: CCCCCCCCCCCCCCCC(=O)N[C@@H](CCC(=O)NCCCC[C@H](NC(=O)[C@H](Cc1ccc(O)cc1)NC(C)=O)C(=O)N[C@@H](Cc1c[nH]c2ccccc12)C(=O)N[C@@H](CC(N)=O)C(=O)N[C@@H](CO)C(=O)N[C@@H](Cc1ccccc1)C(=O)NCc1cn([C@@H](CC(C)C)C(=O)N[C@@H](CCCNC(=N)N)C(=O)N[C@@H](Cc2ccc(O)cc2)C(N)=O)nn1)C(=O)O (Ac-YK([γGlu-Palmitoyl])WNSF[Glyψ(1,4-Tz)Leu]RY-NH2)
Time (Ovis aries [3]): >9 h
EC50 (KiSS-1 receptor [1]): 1.6 nM
Activity (Ovis aries [4]): Dose-dependent effect
Activity (Ovis aries [5]): Dose-dependent effect
Activity (Ovis aries [6]): Dose-dependent effect
Activity (Ovis aries [7]): 1.1 ng/mL
Activity (Ovis aries [8]): 5.3 ng/mL
Activity (Ovis aries [9]): 13.3 ng/mL
fold change (FC) (Ovis aries [10]): 25
fold change (FC) (Ovis aries [11]): 40
Activity (Ovis aries [12]): 274 ng·min/mL
Activity (Ovis aries [13]): 2400 ng·min/mL
Activity (Ovis aries [14]): inactive
Activity (Ovis aries [15]): inactive
Activity (Ovis aries [16]): Active
EC50 [17]: 222 nM
Ratio EC50 (Homo sapiens): > 100

SMILES: CCCCCCCCCCCCCCCC(=O)N[C@@H](CCC(=O)NCCCC[C@H](NC(=O)[C@H](CC(N)=O)NC(=O)[C@H](Cc1ccc(O)cc1)NC(C)=O)C(=O)N[C@@H](CC(N)=O)C(=O)N[C@@H](CO)C(=O)N[C@@H](Cc1ccccc1)C(=O)NCC(=O)N[C@@H](CC(C)C)C(=O)N[C@@H](CCCNC(=N)N)C(=O)N[C@@H](Cc1ccc(O)cc1)C(N)=O)C(=O)O (Ac-YNK([γGlu-Palmitoyl])NSFGLRY-NH2)
EC50 (KiSS-1 receptor [1]): 24.4 nM

SMILES: CC(=O)N[C@@H](Cc1ccc(O)cc1)C(=O)N[C@@H](CC(N)=O)C(=O)N[C@@H](Cc1c[nH]c2ccccc12)C(=O)N[C@@H](CC(N)=O)C(=O)N[C@@H](CO)C(=O)N[C@@H](Cc1ccccc1)C(=O)NCc1cn([C@@H](CC(C)C)C(=O)N[C@@H](CCCNC(=N)N)C(=O)N[C@@H](Cc2ccc(O)cc2)C(N)=O)nn1 (Ac-YNWNSF[Glyψ(1,4-Tz)Leu]RY-NH2)
EC50 (KiSS-1 receptor [1]): 0.07 nM
remaining at 6 h, 50 µM [2]: 40.8%
Ratio EC50 (KiSS-1 receptor [18]): 30
Activity (Ovis aries [19]): Active
Activity (Ovis aries [20]): 5.4 ng/mL
fold change (FC) (Ovis aries [21]): >2
Activity (Ovis aries [4]): Active
Activity (Ovis aries [5]): Active
Activity (Ovis aries [6]): Active
EC50 [17]: > 5000 nM
Ratio EC50 (Homo sapiens): > 10000

More lines, now with the values ahead:

EC50 (KiSS-1 receptor [1]): > 500 nM
SMILES: CCCCCCCCCCCCCCCC(=O)NCCCC[C@H](NC(=O)[C@H](CC(N)=O)NC(=O)[C@H](Cc1ccc(O)cc1)NC(C)=O)C(=O)N[C@@H](CC(N)=O)C(=O)N[C@@H](CO)C(=O)N[C@@H](Cc1ccccc1)C(=O)NCC(=O)N[C@@H](CC(C)C)C(=O)N[C@@H](CCCNC(=N)N)C(=O)N[C@@H](Cc1ccc(O)cc1)C(N)=O (Ac-YNK(Palmitoyl)NSFGLRY-NH2)

EC50 (KiSS-1 receptor [1]): 216 nM
SMILES: CCCCCCCCCCCCCCCC(=O)N[C@@H](CCC(=O)NCCCC[C@H](NC(=O)[C@H](CC(N)=O)NC(=O)[C@H](Cc1ccc(O)cc1)NC(C)=O)C(=O)N[C@@H](CC(N)=O)C(=O)N[C@@H](CO)C(=O)N[C@@H](Cc1ccccc1)C(=O)NCc1cn([C@@H](CC(C)C)C(=O)N[C@@H](CCCNC(=N)N)C(=O)N[C@@H](Cc2ccc(O)cc2)C(N)=O)nn1)C(=O)O (Ac-YNK([γGlu-Palmitoyl])NSF[Glyψ(1,4-Tz)Leu]RY-NH2)

EC50 (KiSS-1 receptor [1]): 0.006 nM
remaining at 6 h, 50 µM [2]: 8.4%
Drug metabolism [22]: metabolite_detected
SMILES: CC(=O)N[C@@H](Cc1ccc(O)cc1)C(=O)N[C@@H](CC(N)=O)C(=O)N[C@@H](Cc1c[nH]c2ccccc12)C(=O)N[C@@H](CC(N)=O)C(=O)N[C@@H](CO)C(=O)N[C@@H](Cc1ccccc1)C(=O)NNC(=O)N[C@@H](CC(C)C)C(=O)N[C@@H](CCCNC(=N)N)C(=O)N[C@@H](Cc1ccc(O)cc1)C(N)=O (Ac-YNWNSF[azaGly]LRY-NH2)
